# Reference: ChEMBL document CHEMBL4354869, “pH-Dependent Grafting of Cancer Cells with Antigenic Epitopes Promotes Selective Antibody-Mediated Cytotoxicity” (J Med Chem, 2020)
# Activity calls are given as the source filed them. No cut-off for these calls is given here. Peptide text beside a SMILES is read from it. * marks the point of attachment. Dnp = O=[N+]([O-])c1ccc(*)c([N+](=O)[O-])c1
# Experiments:
# MDA-MB-231 [1] = assay: (§1) Induction of antibody dependent cytotoxicity against human MDA-MB-231 cells assessed as cell lysis at 500 nM incubated for 5 mins at pH 6 to 7.4 followed by compound washout prior to anti-DNP antibody addition for 30 mins and subsequent human haNK cell addition at 5:1 effector to target ratio measured after 4 hrs by LDH release assay relative to control; assay type: functional
# Summary of the method: (§2)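 150000 MDA-MB-231 given conjugate 5 min at 37 °C, pH 7.4 or 6.0, washed at 4 °C, 25 μg/mL anti-DNP rabbit polyclonal 30 min 4 °C, then effectors 4 h at 37 °C: single-donor PBMCs at 50:1 in RPMI 1640, or haNK (F176V CD16 NK-92, IL-2-grown) at 5:1 in MEMα. Supernatant LDH; % lysis vs antibody+effector without peptide; mean ± SEM, n = 3–12.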
# MDA-MB-231 [2] = assay: Induction of opsonization in human MDA-MB-231 cells assessed as increase in recruitment of anti-DNP antibody to cell surface at 1 uM measured after 5 to 10 mins at pH 6 to 7.4 by AlexaFluor-488-conjugated anti-DNP antibody based flow cytometry; assay type: functional
# Summary of the method: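 Conjugate pre-incubated 1 h RT at 20 μM in 5 mM sodium phosphate pH 9.0, diluted, then pH adjusted with citrate buffer. MDA-MB-231 (350000 cells, suspension) exposed to 1 μM for 5 or 10 min, 37 °C, pH 7.4 or 6.0, washed, stained with 25 μg/mL anti-DNP-A488 30 min at 4 °C, PFA-fixed. Flow cytometry, ≥3000 events; fold over pH 7.4 antibody-only cells.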
# Lipid bilayer = assay: Binding affinity to POPC large unilamellar vesicle at 1:300 ratio measured after 30 mins at pH 5 to 7.4 by circular dichroism spectroscopic analysis
# Summary of the method: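 Peptide (20 μM stock in 5 mM sodium phosphate pH 8.0; 7 μM final) mixed with POPC LUVs (extruded, 100 nm pores) at 1:300, pH lowered with HCl, 30 min RT. Far-UV CD 260–200 nm in 0.1 cm cuvette, ≥5 scans averaged, liposome spectrum subtracted; expressed as mean residue molar ellipticity.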
# MDA-MB-231 [3] = assay: Induction of opsonization in human MDA-MB-231 cells assessed as increase in recruitment of anti-DNP antibody to cell surface at 1 uM measured after 5 mins at pH 6 to 7.4 by AlexaFluor-488-conjugated anti-DNP antibody based immunofluorescence microscopic analysis; assay type: functional
# Summary of the method: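 MDA-MB-231 grown on poly-L-lysine coverslips (~70% confluent), exposed to 1 μM conjugate 5 min at 37 °C, pH 7.4 or 6.0, methanol-fixed, stained 1 h at 37 °C with anti-DNP-A488 at 40 μg/mL, Hoechst counterstain; imaged with 20× objective.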
# MDA-MB-231 [4] = assay: as §1, with “>1 uM” for “500 nM”, “6” for “6 to 7.4”, “PBMC” for “haNK cell”, “assay” for “assay relative to control”; assay type: functional, cell-based
# [5] = Drug internalization in human MDA-MB-231 cells assessed as increase in fluorescence at 1 uM measured after 30 mins at pH 6 to 7.4 in presence of FITC-labeled anti-human IgG by flow cytometric method; assay type: ADME, cell-based; conditions: mda-mb-231, pH 6, 0.5 h
# Summary of the method: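 Control for specificity: MDA-MB-231 treated with 1 μM conjugate at pH 7.4 or 6.0 (5–10 min, 37 °C), washed, then incubated ± 25 μg/mL FITC anti-human IgG in PBS/10% FBS, 30 min at 4 °C, fixed, read by flow cytometry.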
# MDA-MB-231 [6] = assay: as §1, with “0.1 uM” for “500 nM”, “6” for “6 to 7.4”, “PBMC” for “haNK cell”; assay type: functional
# MDA-MB-231 [7] = assay: Cytotoxicity against human MDA-MB-231 cells assessed as increase in cell lysis at 0.5 to 1 uM incubated for 5 mins at pH 6 to 7.4 followed by compound washout prior to human PBMC addition at 50:1 effector to target ratio measured after 4 hrs by LDH release assay; conditions: mda-mb-231, pH 6, 4 h
# MDA-MB-231 [8] = assay: (§3) Induction of antibody dependent cytotoxicity against human MDA-MB-231 cells assessed as induction of cell lysis at >500 nM incubated for 5 mins at pH 6 to 7.4 followed by compound washout prior to anti-DNP antibody addition for 30 mins and subsequent human haNK cell addition at 5:1 effector to target ratio measured after 4 hrs by LDH release assay; assay type: functional, cell-based; summary of the method: as §2
# MDA-MB-231 [9] = assay: Cytotoxicity against human MDA-MB-231 cells assessed as increase in cell lysis at 0.5 to 1 uM incubated for 5 mins at pH 6 to 7.4 followed by compound washout prior to human haNK cell addition at 5:1 effector to target ratio measured after 4 hrs by LDH release assay; assay type: cell-based; conditions: mda-mb-231, pH 6, 4 h
# MDA-MB-231 [10] = assay: (§4) Cytotoxicity against human MDA-MB-231 cells assessed as increase in cell lysis at 0.5 to 1 uM incubated for 5 mins at pH 6 to 7.4 followed by compound washout prior to anti-FITC polyclonal rabbit antibody addition for 30 mins and subsequent human PBMC addition at 5:1 effector to target ratio measured after 4 hrs by LDH release assay; assay type: cell-based; conditions: mda-mb-231, pH 6, 1 µM
# MDA-MB-231 [11] = assay: Induction of opsonization in human MDA-MB-231 cells assessed as increase in recruitment of anti-DNP antibody to cell surface at 1 uM preincubated with AlexaFluor-488-conjugated anti-DNP antibody for 30 mins followed by cell addition at pH 6 to 7.4 by flow cytometry; assay type: functional, cell-based
# MDA-MB-231 [12] = assay: Induction of opsonization in human MDA-MB-231 cells assessed as increase in recruitment of anti-DNP antibody to cell surface at 1 uM preincubated for 5 mins at pH 6 to 7.4 followed by pooled human serum addition and measured in presence of FITC-labeled anti-human IgG antibody based flow cytometry; assay type: functional
# Summary of the method: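 300000 MDA-MB-231 in suspension exposed to 1 μM conjugate 5 min, 37 °C, pH 7.4 or 6.0; washed; blocked with human IgG isotype control 100 μg/mL, 20 min 4 °C; 12.5% pooled human complement serum 20 min 4 °C; then 25 μg/mL FITC anti-human IgG 30 min 4 °C; PFA-fixed, flow cytometry; fold over pH 7.4 serum-only.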
# MDA-MB-231 [13] = assay: (§5) Induction of complement dependent cytotoxicity against human MDA-MB-231 cells assessed as cell lysis at 1 uM incubated for 5 mins at pH 7.4 followed by compound washout prior to anti-DNP antibody addition for 30 mins and subsequent pooled human serum addition measured after 4 hrs by LDH release assay; assay type: functional, cell-based
# Summary of the method: (§6)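 240000 MDA-MB-231 exposed in suspension to 1 μM conjugate for 5 min, 37 °C, at pH 7.4 or 6.0, washed, 25 μg/mL unlabeled anti-DNP rabbit polyclonal 30 min 4 °C, then 12.5% pooled human complement serum in DMEM 4 h at 37 °C. Supernatant LDH (A490/A680); % lysis vs antibody-only cells without peptide.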
# MDA-MB-231 [14] = assay: as §1, with “1 uM” for “500 nM”, “6” for “6 to 7.4”, “PBMC” for “haNK cell”; assay type: functional
# MDA-MB-231 [15] = assay: as §3, with “increase in” for “induction of”, “lysis” for “lysis at >500 nM”, “PBMC” for “haNK cell”; assay type: functional, cell-based
# MDA-MB-231 [16] = assay: as §5, with “6” for “7.4”, “assay relative to control” for “assay”; assay type: functional; summary of the method: as §6
# MDA-MB-231 [17] = assay: Cytotoxicity against human MDA-MB-231 cells assessed as increase in cell lysis at <=10 uM measured after 4 hrs by LDH release assay; assay type: cell-based; conditions: mda-mb-231, 4 h
# MDA-MB-231 [18] = assay: as §4, with “haNK cell” for “PBMC”; assay type: cell-based; conditions: mda-mb-231, pH 6, 1 µM
# Summary of the method: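 150000 target cells (MDA-MB-231; also LnCap, SK-OV-3 with haNK) treated with conjugate 5 min at 37 °C, pH 7.4 or 6.0, washed, 25 μg/mL anti-FITC rabbit polyclonal 30 min 4 °C, then 4 h at 37 °C with PBMCs at 50:1 (RPMI) or haNK at 5:1 (MEMα). LDH release; % lysis relative to antibody-only pH 7.4 cells; mean ± SEM, n = 3–12.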
# MDA-MB-231 [19] = assay: Induction of opsonization in human MDA-MB-231 cells assessed as increase in recruitment of anti-DNP antibody to cell surface at 1 uM measured after 1 hr at pH 6 to 7.4 by AlexaFluor-488-conjugated anti-DNP antibody based flow cytometry; assay type: functional
smiles,measurement,setting,value
CC[C@H](C)[C@H](NC(=O)[C@@H]1CCCN1C(=O)[C@H](CC(N)=O)NC(=O)[C@H](CCC(N)=O)NC(=O)[C@H](CCC(=O)O)NC(=O)[C@@H](N)CCCCNc1ccc([N+](=O)[O-])cc1[N+](=O)[O-])C(=O)N[C@@H](Cc1ccc(O)cc1)C(=O)N[C@@H](Cc1c[nH]c2ccccc12)C(=O)N[C@@H](C)C(=O)N[C@@H](CCCNC(=N)N)C(=O)N[C@@H](Cc1ccc(O)cc1)C(=O)N[C@@H](C)C(=O)N[C@@H](CC(=O)O)C(=O)N[C@@H](Cc1c[nH]c2ccccc12)C(=O)N[C@@H](CC(C)C)C(=O)N[C@@H](Cc1ccccc1)C(=O)N[C@H](C(=O)N[C@H](C(=O)N1CCC[C@H]1C(=O)N[C@@H](CC(C)C)C(=O)N[C@@H](CC(C)C)C(=O)N[C@@H](CC(C)C)C(=O)N[C@@H](CC(C)C)C(=O)N[C@@H](CCC(=O)O)C(=O)N[C@@H](CC(C)C)C(=O)N[C@@H](C)C(=O)N[C@@H](CC(C)C)C(=O)N[C@@H](CC(C)C)C(=O)N[C@H](C(=O)N[C@@H](CC(=O)O)C(=O)N[C@@H](C)C(=O)N[C@@H](CC(=O)O)C(=O)N[C@@H](CCC(=O)O)C(=O)NCC(=O)N[C@H](C(=O)NCC(N)=O)[C@@H](C)O)C(C)C)[C@@H](C)O)[C@@H](C)O (H-K(Dnp)EQNPIYWARYADWLFTTPLLLLELALLVDADEGTG-NH2),Activity,MDA-MB-231 [1],40%
same,Activity,MDA-MB-231 [2],Active
same,Activity,Lipid bilayer,Active
same,Activity,MDA-MB-231 [3],Active
same,Activity,MDA-MB-231 [4],inactive
same,Drug uptake,[5],Not Active
same,Activity,MDA-MB-231 [6],20%
same,Activity,MDA-MB-231 [7],Non-Toxic
same,Activity,MDA-MB-231 [8],inactive
same,Activity,MDA-MB-231 [9],Non-Toxic
same,Activity,MDA-MB-231 [10],Non-Toxic
same,Activity,MDA-MB-231 [11],Active
same,Activity,MDA-MB-231 [12],Active
same,Activity,MDA-MB-231 [13],inactive
same,Activity,MDA-MB-231 [14],40%
same,Activity,MDA-MB-231 [15],Dose-dependent effect
same,Activity,MDA-MB-231 [16],10%
same,Activity,MDA-MB-231 [17],Non-Toxic
same,Activity,MDA-MB-231 [18],Non-Toxic
same,Activity,MDA-MB-231 [19],Active
